For experiment [1], the target named is MOR23-1 (Mus musculus, UniProt Q8VG01). The experiment is classed as cell-based. The settings on record: read-out: Response normalized to the response of the same oocyte to 100 μM nonanoic acid.
The target in experiment [2] is MOR32-11 (Mus musculus, UniProt Q8VF06). The experiment is classed as cell-based. The settings on record: for activation / activation at 3 µM / activation at 10 µM / activation at 30 µM: read-out: Response normalized to the response of the same oocyte to 100 μM nonanoic acid.
The subject of experiment [3] is MOR40-4 (S83). The settings on record: ref Malnic et al., 1999; cited from earlier work.
The target in experiment [4] is T1, MOR174-9 (mOR-EG) (Mus musculus, UniProt Q920P2).
T1 sequence (Q920P2 1-313): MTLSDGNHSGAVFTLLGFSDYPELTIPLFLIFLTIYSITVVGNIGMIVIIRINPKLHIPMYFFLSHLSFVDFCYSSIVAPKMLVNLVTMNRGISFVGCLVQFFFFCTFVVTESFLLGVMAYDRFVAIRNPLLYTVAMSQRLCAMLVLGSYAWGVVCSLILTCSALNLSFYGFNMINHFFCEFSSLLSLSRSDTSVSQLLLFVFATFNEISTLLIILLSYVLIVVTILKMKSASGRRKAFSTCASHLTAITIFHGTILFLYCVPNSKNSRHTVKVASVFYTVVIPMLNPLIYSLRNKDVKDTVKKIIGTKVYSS
The experiment is classed as cell-based. The conditions noted are these: each at 100 μM, 15 sec application.

Experiment [5] deals with oocytes expressing Gαolf and CFTR, but no receptor. The experiment is described as follows: Control oocytes expressing Gαolf and CFTR, but no receptor. The experiment is classed as cell-based, Xenopus laevis. The settings on record: 100 μM, 15 sec application. The method, boiled down:
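Xenopus oocytes were defolliculated with collagenase B for 2 h at room temperature and injected with human Gαolf (10 ng) and CFTR (1 ng) cRNA in 23 nl water, with no receptor. Under voltage clamp in ND96 (pH 7.5), test compounds from 1 M DMSO stocks, diluted in ND96, were applied for 15 sec. 1 mM IBMX served as receptor-independent CFTR activator. Read-out was current.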

In experiment [6] the target is T1, MOR174-9 (mOR-EG). The settings on record: ref Abaffy et al., 2006; cited from earlier work.

MOR32-11, sequence (Q8VF06 1-312): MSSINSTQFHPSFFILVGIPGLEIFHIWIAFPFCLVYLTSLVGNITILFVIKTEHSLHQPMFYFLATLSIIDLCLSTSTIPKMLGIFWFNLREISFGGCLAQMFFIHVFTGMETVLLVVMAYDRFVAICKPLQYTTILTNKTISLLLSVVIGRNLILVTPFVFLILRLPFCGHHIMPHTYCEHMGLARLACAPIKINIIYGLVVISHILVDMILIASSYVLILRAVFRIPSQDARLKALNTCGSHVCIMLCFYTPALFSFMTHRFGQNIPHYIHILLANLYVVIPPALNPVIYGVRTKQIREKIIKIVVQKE

As to `O=C(O)CCCCCBr` [6-Bromo-hexanoic acid, 6-bromohexanoic acid], in experiment [1], the activation is 61 ± 7%, the activation at 3 µM worked out at 0%, the activation at 10 µM came out at 0% and the activation at 30 µM came to 22 ± 6%. The activation in experiment [2] was 0%.
Regarding `O=C(O)CCCCCCCBr` [8-Bromo-octanoic acid, 8-bromooctanoic acid], in experiment [3], the “Response of MOR40-4 (S83) to odorant (previously shown)” value (“Response of MOR40-4 (S83) to odorant” for short) is on record as “respond”. In addition, in experiment [1], the activation was 32 ± 6%, the activation at 3 µM is 0%, the activation at 10 µM worked out at 0% and the activation at 30 µM is 43 ± 8%. In addition, the activation in experiment [2] is 0%.
Consider `O=C(O)CCCCCCCCCBr` [10-Bromo-decanoic acid, 10-bromodecanoic acid], for which the activation in experiment [1] turned out to be 0%. In addition, in experiment [2], the activation is 60 ± 4%, the activation at 3 µM was found to be 0%, the activation at 10 µM worked out at 0% and the activation at 30 µM worked out at 0%.
Take `O=C(O)CCCCCCCCCCBr` [11-Bromo-undecanoic acid]: the activation in experiment [1] turned out to be 0%. For the same compound, in experiment [2], the activation was 27 ± 10%, the activation at 3 µM amounted to 0%, the activation at 10 µM is 0% and the activation at 30 µM was 0%.
On to `O=C(O)CCCCCCCCCCCBr` [12-Bromo-dodecanoic acid], for which the figures for the activation in experiment [1] and in experiment [2] were 0% and 6 ± 2%, respectively.
Consider `C=C(C)[C@H]1CC=C(C)C(=O)C1` [(+) carvone], for which the “Response of MOR174-9 to odorant” value in experiment [4] was “does not respond”.
The same measure, in the same setting: next, `C=C(C)[C@@H]1CC=C(C)C(=O)C1` [(−) carvone]: “does not respond”.
For the compound `CCCCCCCCCC=O` [Decanal], in experiment [1], the activation is 0%. Also, in experiment [2], the activation was determined as 23 ± 5%, the activation at 3 µM came to 0%, the activation at 10 µM turned out to be 0% and the activation at 30 µM was determined as 0%.
As for `CCCCCCCCCC(=O)O` [Decanoic acid], the activation in experiment [1] stood at 0%. Besides, in experiment [2], the activation was 122 ± 8%, the activation at 3 µM is 0%, the activation at 10 µM turned out to be 13 ± 3% and the activation at 30 µM came to 0%.
With `CCCCCCCCCCCC=O` [Dodecanal], the activation in experiment [1] was found to be 0%. In addition, in experiment [2], the activation was determined as 25 ± 3%, the activation at 3 µM worked out at 0%, the activation at 10 µM was found to be 0% and the activation at 30 µM was 0%.
For the compound `CCCCCCCCCCCC(=O)O` [Dodecanoic acid], in experiment [2], the activation at 3 µM amounted to 0%, the activation at 10 µM was 0% and the activation at 30 µM is 0%.
Regarding `CCCCCCC(=O)O` [Heptanoic acid], in experiment [1], the activation turned out to be 64 ± 10%, the activation at 3 µM turned out to be 0%, the activation at 10 µM was found to be 10 ± 3% and the activation at 30 µM was determined as 17 ± 4%. Moreover, in experiment [2], the activation worked out at 35 ± 6%, the activation at 3 µM amounted to 0%, the activation at 10 µM was 13 ± 5% and the activation at 30 µM came out at 40 ± 12%. The “Saturation of dose-response at MOR32-11” value in experiment [2] (up to a concentration of 1 mM, data not shown) is “failed to saturate”.
Regarding `CCCCCCCCC=O` [Nonanal], the activation in experiment [1] worked out at 0%. In experiment [2], the activation came out at 32 ± 6%, the activation at 3 µM is 0%, the activation at 10 µM is 0% and the activation at 30 µM was 0%.
On to `CCCCCCCCC(=O)O` [Nonanoic acid], for which the “Response of MOR40-4 (S83) to odorant” value in experiment [3] is “respond”. In experiment [1], the activation came to 100%, the activation at 3 µM came to 0%, the activation at 10 µM was found to be 11 ± 4% and the activation at 30 µM came to 48 ± 8%. Moreover, in experiment [2], the activation was 100%, the activation at 3 µM was 0%, the activation at 10 µM was 25 ± 4% and the activation at 30 µM was found to be 61 ± 8%.
On to `CCCCCCCC=O` [Octanal], for which, in experiment [1], the activation amounted to 198 ± 27%, the activation at 3 µM worked out at 35 ± 5%, the activation at 10 µM was 76 ± 13% and the activation at 30 µM is 107 ± 7%. In experiment [2], the activation turned out to be 22 ± 6%, the activation at 3 µM turned out to be 0%, the activation at 10 µM is 0% and the activation at 30 µM was 0%.
For `CCCCCCCC(=O)O` [Octanoic acid], the “Response of MOR40-4 (S83) to odorant” value in experiment [3] is “respond”. Moreover, in experiment [1], the activation came out at 178 ± 29%, the activation at 3 µM was 70 ± 11%, the activation at 10 µM is 112 ± 17% and the activation at 30 µM was 158 ± 12%. In experiment [2], the activation is 76 ± 6%, the activation at 3 µM stood at 0%, the activation at 10 µM is 27 ± 7% and the activation at 30 µM came to 83 ± 14%.
With `CCCCCCCCO` [Octanol], in experiment [1], the activation came to 100 ± 6%, the activation at 10 µM worked out at 23 ± 2% and the activation at 30 µM came out at 68 ± 13%. In experiment [2], the activation came to 0%.
Regarding `CCCCCCCCCCC=O` [Undecanal], the activation in experiment [1] turned out to be 0%. Besides, in experiment [2], the activation worked out at 16 ± 3%, the activation at 3 µM stood at 0%, the activation at 10 µM came to 0% and the activation at 30 µM was determined as 0%.
Consider `O=C(O)CCCCCCCCCC(=O)O` [Undecanedioic acid], for which the activation in experiment [1] and in experiment [2] was 0% each time.
As to `CCCCCCCCCCC(=O)O` [Undecanoic acid], the activation in experiment [1] was determined as 0%. In addition, in experiment [2], the activation worked out at 98 ± 22%, the activation at 3 µM came to 0%, the activation at 10 µM is 0% and the activation at 30 µM stood at 26 ± 8%.
Take `CCCCCCCCCCCO` [Undecanol]: the figures for the activation in experiment [1] and in experiment [2] were 0% and 6 ± 2%, respectively.
Turning to `CCCCO` [butanol], in experiment [4], the “Response of MOR174-9 to odorant” value is given as “does not respond”.
Take `CCOc1cc(C=O)ccc1O` [ethyl vanillin]: in experiment [4], the “Response of MOR174-9 to odorant” value is “responds”. For the same compound, the “Response of oocytes expressing Gαolf and CFTR, but no receptor” value (shortened to “Response … but no receptor”) in experiment [5] was “do not respond”.
As for `C=CCc1ccc(O)c(OC)c1` [eugenol], the “Response of MOR174-9 to odorant” value in experiment [4] was “responds”. The “Response … but no receptor” value in experiment [5] was “do not respond”.
Turning to `CC(C)=CCC/C(C)=C/CO` [geraniol], the “Response of MOR174-9 to odorant” value in experiment [4] is “does not respond”.
Still for that read-out and setting: next, `COc1ccccc1O` [guaiacol]: “does not respond”.
On to `C/C=C/c1ccc(OC)c(OC)c1` [methylisoeugenol], for which the “Antagonism of the response to eugenol of MOR174-9 expressed in oocytes” value in experiment [6] was “can antagonize”.
On to `CCCCCCCCCO` [nonanol], for which the “Response of MOR40-4 (S83) to odorant” value in experiment [3] is on record as “respond”.
On to `COc1cc(C=O)ccc1O` [vanillin], for which the “Response of MOR174-9 to odorant” value in experiment [4] was “responds”. Besides, in experiment [5], the “Response … but no receptor” value is “do not respond”.
